Measurements as given in paper PMC10233671 (ACS Omega, 2023).
Converted amounts (≈) assume the structure as drawn.

What was measured:
Msmeg CIII2CIV2 = Msmeg CIII2CIV2 (Mycolicibacterium smegmatis, UniProt A0R052+I7GD61); experiment: Oxygen consumption assay with purified CIII2CIV2; type: biochemical, Mycobacterium smegmatis
mitochondrial complex I = mitochondrial complex I (Bos taurus, UniProt P03887+P17694+P42026); experiment: Bos taurus complex I activity assay; type: biochemical; conditions: 10 μM, SMPs
In short: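 Complex I from bovine heart sub-mitochondrial particles, prepared at 4 °C from isolated mitochondria and cleared at 16,000g. In a 96-well plate, SMPs were mixed with 10 μM test compound or positive control (rotenone, antimycin A or KCN). The reaction was started by injecting 200 μM NADH. NADH oxidation was followed at 340 nm for 8 min.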

[1] = biological target: bovine mitochondrial cytochrome bc1 (complex III) (Bos taurus, UniProt P00157); experiment: Oxygen consumption assay with bovine heart sub-mitochondrial particles; type: biochemical
[2] = biological target: T1, mitochondrial CIII2 (cytochrome bc1) (Candida albicans, UniProt P0C8L0); experiment: C. albicans complex III activity assay; type: biochemical; conditions: 10 and 1 μM
T1 sequence (P0C8L0 1-387): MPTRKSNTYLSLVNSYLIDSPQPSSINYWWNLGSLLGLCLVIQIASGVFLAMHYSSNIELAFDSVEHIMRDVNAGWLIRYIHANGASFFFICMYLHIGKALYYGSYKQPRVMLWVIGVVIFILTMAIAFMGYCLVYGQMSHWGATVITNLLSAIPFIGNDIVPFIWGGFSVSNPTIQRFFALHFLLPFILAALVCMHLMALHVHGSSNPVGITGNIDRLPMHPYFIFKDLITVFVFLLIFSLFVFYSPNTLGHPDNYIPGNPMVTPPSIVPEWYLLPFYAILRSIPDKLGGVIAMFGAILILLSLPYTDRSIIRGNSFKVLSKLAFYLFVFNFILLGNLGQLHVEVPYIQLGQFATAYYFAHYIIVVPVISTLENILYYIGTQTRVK

Mtb H37Rv = conditions: reported value; cited from earlier work
[3] = cited from earlier work
[4] = tested on: viable mycobacteria in the sputum; conditions: phase 2a multiple-dose trial; cited from earlier work

Chain of mitochondrial complex I (P03887 whole entry): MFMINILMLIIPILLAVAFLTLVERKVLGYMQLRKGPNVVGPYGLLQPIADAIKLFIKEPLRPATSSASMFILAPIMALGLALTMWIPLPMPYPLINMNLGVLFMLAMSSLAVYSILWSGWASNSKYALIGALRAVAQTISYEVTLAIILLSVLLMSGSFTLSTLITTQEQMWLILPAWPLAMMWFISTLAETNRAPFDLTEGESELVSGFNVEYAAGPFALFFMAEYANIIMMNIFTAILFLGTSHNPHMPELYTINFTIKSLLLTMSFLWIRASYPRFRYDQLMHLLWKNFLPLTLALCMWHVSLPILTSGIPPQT
Chain of mitochondrial complex I (P42026 38-216): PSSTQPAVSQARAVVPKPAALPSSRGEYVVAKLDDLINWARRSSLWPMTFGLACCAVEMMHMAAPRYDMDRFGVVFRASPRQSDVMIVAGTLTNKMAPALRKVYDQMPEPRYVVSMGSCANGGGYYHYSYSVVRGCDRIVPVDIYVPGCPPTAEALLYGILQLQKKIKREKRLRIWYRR
Chain of mitochondrial complex I (P17694 34-463): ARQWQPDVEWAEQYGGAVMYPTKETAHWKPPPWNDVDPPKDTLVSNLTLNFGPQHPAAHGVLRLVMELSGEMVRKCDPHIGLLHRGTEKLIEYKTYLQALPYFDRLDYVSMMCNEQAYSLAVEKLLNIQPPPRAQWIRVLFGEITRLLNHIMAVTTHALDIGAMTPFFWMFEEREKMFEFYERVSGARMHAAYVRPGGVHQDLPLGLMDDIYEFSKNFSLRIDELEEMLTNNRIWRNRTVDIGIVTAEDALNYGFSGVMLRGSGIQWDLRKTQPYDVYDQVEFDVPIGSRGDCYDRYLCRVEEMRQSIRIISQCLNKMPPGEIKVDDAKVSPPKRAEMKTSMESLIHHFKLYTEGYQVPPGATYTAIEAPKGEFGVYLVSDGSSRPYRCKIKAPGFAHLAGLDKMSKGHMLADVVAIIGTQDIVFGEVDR

In the case of `CCc1nc2ccc(Cl)cn2c1C(=O)NCc1ccc(N2CCC(c3ccc(OC(F)(F)F)cc3)CC2)cc1` [Compound Q203], the IC50 (Msmeg CIII2CIV2) is reported as 99 ± 32 nM, the “inhibition of / binding to mitochondrial complex I” value (mitochondrial complex I) is reported as “do not inhibit” and the “activity against bovine mitochondrial cytochrome bc1” value [1] is reported as “did not show activity”. The “inhibition in SMPs” value ([1]; 1 μM) was “no inhibition was detected”, the “inhibition in SMPs” value ([1]; 10 μM) was “some inhibition” and the inhibition at 10 µM ([1]; read-out: inhibition of complex III in SMPs) was 80%. The “inhibition of purified C. albicans CIII2” value [2] was “No inhibition was observed”, the MIC50 (Mtb H37Rv) was 2.7 nM (≈ 1.5 ng/mL) and the half-life [3] was 13.38 ± 9.4704 days. The “early bactericidal activity” value [4] was “dose-dependent reduction in the load of viable mycobacteria in the sputum”.
